Experimental data: ChEMBL document CHEMBL1629579, “Correlating echinocandin MIC and kinetic inhibition of fks1 mutant glucan synthases for Candida albicans: implications for interpretive breakpoints” (Antimicrob Agents Chemother, 2009)
Values after ≈ are worked out from the molar mass of the structure shown. Numbered stars: 1 amine (or outer) side, 2 acyl side, 3 side chain; on linkers, the order of the positions; unused ones are H or OH. Bridge positions count the residues as written; N and C are the ends. Square brackets hold non-standard residues; d marks the D form. Peptide text beside a SMILES is read from it. * marks the point of attachment. pTerphenylCO(4''-OnC5H11) = CCCCCOc1ccc(-c2ccc(-c3ccc(C(=O)*)cc3)cc2)cc1; Orn(4R-OH,5R-OH) = O=C([C@H](C[C@@H](O)[C@@H](O)N[*:3])N[*:1])[*:2]; hTyr(3S-OH,4S-OH) = N[C@H](C(=O)O)[C@H](O)[C@@H](O)c1ccc(O)cc1; Pro(3S-OH,4S-Me) = C[C@H]1CN[C@H](C(=O)O)[C@H]1O; Hyp = O=C(O)[C@@H]1C[C@@H](O)CN1

Assays:
Candida albicans [1] = test: Antimicrobial activity against Candida albicans SC5314 by M27-A3 method in presence of 50% human serum; assay type: functional
Outline: (§1)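 Broth microdilution per CLSI M27-A3 in RPMI 1640, done in triplicate on three separate days. Each strain was tested with and without 50% human serum. C. krusei ATCC 6258 and C. parapsilosis ATCC 22019 served as QC strains. Arithmetic means are reported, and geometric means were used for comparison.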

Candida albicans [2] = test: Antimicrobial activity against Candida albicans 89 harboring FKS1 C1934A mutant gene and FKS1 hotspot1 S645Y mutant gene by M27-A3 method in presence of 50% human serum; assay type: functional; outline: as §1
[3] = Inhibition of Candida albicans 1002 1,3-beta-D-glucan synthase subunit FKS1p
Outline: (§2)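 Product-entrapped glucan synthase from YPD-grown cells (37°C, early stationary phase) in a filtration polymerization assay with [3H]UDPG. Echinocandin serial dilutions were added, with 1% DMSO in controls for anidulafungin. Reactions were started with enzyme, run 60 min at 25°C and stopped on ice. IC50 came from a variable-slope sigmoidal fit, in triplicate.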

Candida albicans [4] = test: Antimicrobial activity against Candida albicans 205 harboring FKS1 T1933C mutant gene and FKS1 hotspot1 S645P mutant gene by M27-A3 method in presence of 50% human serum; assay type: functional; outline: as §1
Candida albicans [5] = test: Activity at Candida albicans 122 1,3-beta-D-glucan synthase subunit FKS1p C1946A mutant
Outline: (§3)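 Product-entrapped 1,3-β-D-glucan synthase from cells grown in YPD at 37°C to early stationary phase. Wells held 50 mM HEPES pH 7.5, 10% glycerol, 1.5 mg/ml BSA, 25 mM KF, 1 mM EDTA, 25 μM GTP-γ-S, 1 μg enzyme and [3H]UDPG (0.015–2 mM). Reactions ran 60 min at 25°C. Vmax and Km came from Lineweaver-Burke plots, in triplicate.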

[6] = Inhibition of Candida albicans 119 1,3-beta-D-glucan synthase subunit FKS1p T1921C mutant; outline: as §2
Candida albicans [7] = test: Antimicrobial activity against Candida albicans 1002 by M27-A3 method in presence of 50% human serum; assay type: functional; outline: as §1
[8] = Inhibition of Candida albicans 205 1,3-beta-D-glucan synthase subunit FKS1p T1933C mutant
Outline: (§4)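 Enzyme is product-entrapped 1,3-β-D-glucan synthase, enriched from membranes of each strain grown at 37°C with shaking in YPD broth to early stationary phase. Filtration polymerization assay uses [3H]UDPG, started by adding enzyme and run 60 min at 25°C. Echinocandins are added as serial dilutions, with 1% DMSO controls for anidulafungin. IC50 is from a variable-slope sigmoidal fit; values are triplicate arithmetic means.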

Candida albicans [9] = test: Antimicrobial activity against Candida albicans 194 harboring FKS1 C1934T/G4082R mutant gene and FKS1 hotspot1 S645F mutant gene and FKS1 hotspot2 R1361R/H mutant gene by M27-A3 method; assay type: functional; outline: as §1
[10] = Inhibition of Candida albicans 194 1,3-beta-D-glucan synthase subunit FKS1p C1934T/G4082R mutant; outline: as §4
Candida albicans [11] = test: Antimicrobial activity against Candida albicans A15-10 harboring FKS1 T1933C mutant gene and FKS1 hotspot1 S645P mutant by M27-A3 method in presence of 50% human serum; assay type: functional; outline: as §1
Candida albicans [12] = test: Antimicrobial activity against Candida albicans 122 harboring FKS1 C1946A mutant gene and FKS1 hotspot1 P649H mutant gene by M27-A3 method in presence of 50% human serum; assay type: functional; outline: as §1
[13] = Inhibition of Candida albicans 149 1,3-beta-D-glucan synthase subunit FKS1p G1942T mutant; outline: as §4
[14] = Inhibition of Candida albicans 3795 1,3-beta-D-glucan synthase subunit FKS1p; outline: as §4
Candida albicans [15] = test: Activity at Candida albicans 3795 1,3-beta-D-glucan synthase subunit FKS1p
Outline: (§5)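 Glucan synthase from cells grown at 37°C with vigorous shaking to early stationary phase in YPD. Membrane enzyme enriched by product entrapment. Serial echinocandin dilutions; ANF controls held 1% DMSO. Reaction started by adding enzyme, run 60 min at 25°C in a filtration polymerization assay, stopped on ice. IC50 from a variable-slope sigmoidal fit; means of three repetitions on separate days.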

Candida albicans [16] = test: Antimicrobial activity against Candida albicans A15-10 harboring FKS1 T1933C mutant gene and FKS1 hotspot1 S645P mutant gene by M27-A3 method; assay type: functional; outline: as §1
Candida albicans [17] = test: Activity at Candida albicans 3107 1,3-beta-D-glucan synthase subunit FKS1p; outline: as §5
Candida albicans [18] = test: Activity at Candida albicans 2762 1,3-beta-D-glucan synthase subunit FKS1p T1922C mutant; outline: as §3
[19] = Inhibition of Candida albicans A15 1,3-beta-D-glucan synthase subunit FKS1p T1933Y mutant; outline: as §4
Candida albicans [20] = test: Antimicrobial activity against Candida albicans A15 harboring FKS1 T1933Y mutant gene and FKS1 hotspot1 S645S/P mutant gene by M27-A3 method in presence of 50% human serum; assay type: functional; outline: as §1
Candida albicans [21] = test: Antimicrobial activity against Candida albicans A15 harboring FKS1 T1933Y mutant gene and FKS1 hotspot1 S645S/P mutant gene by M27-A3 method; assay type: functional; outline: as §1
[22] = Inhibition of Candida albicans A15-10 1,3-beta-D-glucan synthase subunit FKS1p T1933C mutant; outline: as §4
Candida albicans [23] = test: Activity at Candida albicans 194 1,3-beta-D-glucan synthase subunit FKS1p C1934T/G4082R mutant; outline: as §3
[24] = Inhibition of Candida albicans 85 1,3-beta-D-glucan synthase subunit FKS1p C1934T mutant; outline: as §4
Candida albicans [25] = test: Antimicrobial activity against Candida albicans 90028 by M27-A3 method; assay type: functional
Outline: (§6)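 Broth microdilution per CLSI M27-A3 in RPMI 1640, with and without 50% human serum, in triplicate. C. krusei ATCC 6258 and C. parapsilosis ATCC 22019 served as quality-control strains. MIC reported as arithmetic mean of three repetitions on separate days.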

Candida albicans [26] = test: Activity at Candida albicans 89 1,3-beta-D-glucan synthase subunit FKS1p C1934A mutant; outline: as §3
Candida albicans [27] = test: Antimicrobial activity against Candida albicans 36082 by M27-A3 method; assay type: functional; outline: as §6
Candida albicans [28] = test: Antimicrobial activity against Candida albicans 36082 by M27-A3 method in presence of 50% human serum; assay type: functional; outline: as §1
Candida albicans [29] = test: Antimicrobial activity against Candida albicans 90 harboring FKS1 G4082R mutant gene and FKS1 hotspot2 R1361R/H mutant gene by M27-A3 method; assay type: functional; outline: as §1
Candida albicans [30] = test: Antimicrobial activity against Candida albicans 2762 harboring FKS1 T1922C mutant gene and FKS1 hotspot1 F641S mutant gene by M27-A3 method in presence of 50% human serum; assay type: functional; outline: as §1

## CCCCCOc1ccc(-c2ccc(-c3ccc(C(=O)N[C@H]4C[C@@H](O)[C@@H](O)NC(=O)[C@@H]5[C@@H](O)[C@@H](C)CN5C(=O)[C@H]([C@@H](C)O)NC(=O)[C@H]([C@H](O)[C@@H](O)c5ccc(O)cc5)NC(=O)[C@@H]5C[C@@H](O)CN5C(=O)[C@H]([C@@H](C)O)NC4=O)cc3)cc2)cc1 [ANIDULAFUNGIN] ({pTerphenylCO(4''-OnC5H11)}-[Orn(4R-OH,5R-OH)]T[Hyp][hTyr(3S-OH,4S-OH)]T[Pro(3S-OH,4S-Me)]; lactam 1-C)
Candida albicans [1]
  MIC: 0.5 µg/mL
Candida albicans [2]
  MIC: 8 µg/mL
[3]
  IC50: 0.00796 µg/mL (≈ 0.00698 µM)
  Ki: 0.00239 µg/mL (≈ 0.0021 µM)
Candida albicans [4]
  MIC: 8 µg/mL
Candida albicans [5]
  Km: 152 µM
  Vmax: 1.95 nmol/min
[6]
  IC50: 0.0113 µg/mL (≈ 0.00991 µM)
  Ki: 0.00677 µg/mL (≈ 0.00594 µM)
Candida albicans [7]
  MIC: 0.44 µg/mL
[8]
  IC50: 0.989 µg/mL (≈ 0.867 µM)
  Ki: 3.2231 µg/mL (≈ 2.83 µM)
Candida albicans [9]
  MIC: 4 µg/mL (≈ 3.51 µM)
[10]
  IC50: 0.782 µg/mL (≈ 0.686 µM)
  Ki: 0.29924 µg/mL (≈ 0.262 µM)
Candida albicans [11]
  MIC: 8 µg/mL
Candida albicans [12]
  MIC: 8 µg/mL
[13]
  IC50: 0.0933 µg/mL (≈ 0.0818 µM)
  Ki: 0.17055 µg/mL (≈ 0.15 µM)
[14]
  IC50: 0.00676 µg/mL (≈ 0.00593 µM)
  Ki: 0.0167 µg/mL (≈ 0.0146 µM)
Candida albicans [15]
  Km: 88 µM
  Vmax: 6.63 nmol/min
Candida albicans [16]
  MIC: 4 µg/mL (≈ 3.51 µM)
Candida albicans [17]
  Km: 102 µM
  Vmax: 6.04 nmol/min
Candida albicans [18]
  Km: 108 µM
  Vmax: 3.57 nmol/min
[19]
  IC50: 0.1287 µg/mL (≈ 0.113 µM)
Candida albicans [20]
  MIC: 2 µg/mL
Candida albicans [21]
  MIC: 0.5 µg/mL (≈ 0.438 µM)
[22]
  IC50: 0.901 µg/mL (≈ 0.79 µM)
  Ki: 2.5637 µg/mL (≈ 2.25 µM)
Candida albicans [23]
  Km: 61 µM
  Vmax: 5.81 nmol/min
[24]
  IC50: 0.787 µg/mL (≈ 0.69 µM)
  Ki: 0.44593 µg/mL (≈ 0.391 µM)
Candida albicans [25]
  MIC: 0.03 µg/mL (≈ 0.0263 µM)
Candida albicans [26]
  Km: 61 µM
  Vmax: 2.51 nmol/min
Candida albicans [27]
  MIC: 0.03 µg/mL (≈ 0.0263 µM)
Candida albicans [28]
  MIC: 0.12 µg/mL
Candida albicans [29]
  MIC: 0.25 µg/mL (≈ 0.219 µM)
Candida albicans [30]
  MIC: 4 µg/mL

## CC[C@H](C)C[C@H](C)CCCCCCCCC(=O)N[C@H]1C[C@@H](O)[C@@H](NCCN)NC(=O)[C@@H]2[C@@H](O)CCN2C(=O)[C@H]([C@H](O)CCN)NC(=O)[C@H]([C@H](O)[C@@H](O)c2ccc(O)cc2)NC(=O)[C@@H]2C[C@@H](O)CN2C(=O)[C@H]([C@@H](C)O)NC1=O [CASPOFUNGIN]
Candida albicans [1]
  MIC: 0.5 µg/mL
Candida albicans [2]
  MIC: 8 µg/mL
[3]
  IC50: 0.00175 µg/mL (≈ 0.0016 µM)
  Ki: 0.00626 µg/mL (≈ 0.00573 µM)
Candida albicans [4]
  MIC: 8 µg/mL
Candida albicans [5]
  Km: 152 µM
  Vmax: 1.95 nmol/min
[6]
  IC50: 0.01003 µg/mL (≈ 0.00917 µM)
  Ki: 0.00492 µg/mL (≈ 0.0045 µM)
Candida albicans [7]
  MIC: 0.5 µg/mL
[8]
  IC50: 0.2454 µg/mL (≈ 0.224 µM)
  Ki: 1.48 µg/mL (≈ 1.35 µM)
Candida albicans [9]
  MIC: 4 µg/mL (≈ 3.66 µM)
[10]
  IC50: 0.5307 µg/mL (≈ 0.485 µM)
  Ki: 0.46689 µg/mL (≈ 0.427 µM)
Candida albicans [11]
  MIC: 16 µg/mL
Candida albicans [12]
  MIC: 4 µg/mL
[13]
  IC50: 0.06822 µg/mL (≈ 0.0624 µM)
  Ki: 0.2 µg/mL (≈ 0.183 µM)
[14]
  IC50: 0.00144 µg/mL (≈ 0.00132 µM)
  Ki: 0.00467 µg/mL (≈ 0.00427 µM)
Candida albicans [15]
  Km: 88 µM
  Vmax: 6.63 nmol/min
Candida albicans [16]
  MIC: 8 µg/mL (≈ 7.32 µM)
Candida albicans [17]
  Km: 102 µM
  Vmax: 6.04 nmol/min
Candida albicans [18]
  Km: 108 µM
  Vmax: 3.57 nmol/min
[19]
  IC50: 0.2181 µg/mL (≈ 0.199 µM)
Candida albicans [20]
  MIC: 8 µg/mL
Candida albicans [21]
  MIC: 4 µg/mL (≈ 3.66 µM)
[22]
  IC50: 0.3224 µg/mL (≈ 0.295 µM)
  Ki: 1.358 µg/mL (≈ 1.24 µM)
Candida albicans [23]
  Km: 61 µM
  Vmax: 5.81 nmol/min
[24]
  IC50: 0.4591 µg/mL (≈ 0.42 µM)
  Ki: 0.51933 µg/mL (≈ 0.475 µM)
Candida albicans [25]
  MIC: 0.21 µg/mL (≈ 0.192 µM)
Candida albicans [26]
  Km: 61 µM
  Vmax: 2.51 nmol/min
Candida albicans [27]
  MIC: 0.21 µg/mL (≈ 0.192 µM)
Candida albicans [28]
  MIC: 0.25 µg/mL
Candida albicans [29]
  MIC: 1 µg/mL (≈ 0.915 µM)
Candida albicans [30]
  MIC: 8 µg/mL
